Laboratory results reported in ChEMBL document CHEMBL4184113, “Synthesis and PGE2 inhibitory activity of novel diarylheptanoids” (Bioorg Med Chem Lett, 2018).
Activity calls are given as the source filed them. The rule behind the calls is not given here.

Experiments:
3T3-L1 = assay: Cytotoxicity against mouse 3T3L1 cells assessed as reduction in cell viability at 10 ng/ml after 6 hrs by alamar blue assay; type: cell-based; details: 3t3-l1, 6 h
[1] = target: T1, Prostaglandin E synthase (Mus musculus) (UniProt Q9JM51); assay: (§1) Inhibition of mPGES1 in mouse 3T3L1 cells assessed as reduction in PGE2 production after 1 hr by ELISA; type: cell-based
T1 sequence (whole entry): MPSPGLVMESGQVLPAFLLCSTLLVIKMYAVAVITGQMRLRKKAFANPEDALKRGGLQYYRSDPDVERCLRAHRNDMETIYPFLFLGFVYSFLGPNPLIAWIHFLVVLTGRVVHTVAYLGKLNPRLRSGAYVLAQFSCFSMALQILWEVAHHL
How it was run: (§2)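 3T3 cells were treated at four doses and secreted PGE2 was measured by ELISA. IC50 was obtained by four-parameter logistic fit.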

Prostaglandin E synthase = target: T2, Prostaglandin E synthase (Mus musculus, UniProt Q9JM51); assay: as §1; type: cell-based; how it was run: as §2
T2 sequence (Q9JM51 whole entry): T1 sequence (whole entry)

Homo sapiens = organism: Homo sapiens; assay: Inhibition of TNFalpha-induced NFkappaB activation (unknown origin) expressed in mouse 3T3L1 cells at 10 ng/µl by luciferase reporter gene assay
[2] = target: T1, Prostaglandin E synthase (Mus musculus); assay: Inhibition of mPGES1 in mouse 3T3L1 cells assessed as reduction in PGE2 production at 1 to 10 ng/ml after 1 hr by ELISA; type: cell-based
How it was run: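 3T3 cells were treated with compound at 1 and 10 ng/ml. Culture media were collected and secreted PGE2 was measured by ELISA.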

[3] = target: T1, Prostaglandin E synthase (Mus musculus); assay: Inhibition of mPGES1 in mouse 3T3L1 cells assessed as reduction in PGE2 production at 10 ng/ml after 1 hr by ELISA relative to control; values are per cent of control

inhibition [1] | IC50 (Prostaglandin E synthase) [µM] | Structure (SMILES) | Activity (3T3-L1) | inhibition (Homo sapiens) | other results
Dose-dependent effect | 17 | COc1ccc(CCCCCCCc2ccccc2O)cc1OC | Non-Toxic | inactive | 
Dose-dependent effect | 1.7 | COc1ccc(C/C=C/CCCCc2ccc(O)cc2)cc1OC | Non-Toxic |  | 
 |  | COc1ccc(C/C=C/CCCCc2ccccc2O)cc1 |  | inactive | inhibition [2]: Active
Dose-dependent effect | 29 | COc1ccc(CCCCCCCc2ccc(O)cc2)cc1OC | Non-Toxic |  | residual activity [3]: 33%
Dose-dependent effect |  | COc1ccc(CCCCc2ccc(OC)cc2)cc1 |  | inactive | 
 |  | COc1ccc(CCCCCCCc2ccc(O)cc2)cc1 |  | inactive | 
 |  | COc1cc(/C=C/C(=O)CC(=O)/C=C/c2ccc(O)c(OC)c2)ccc1O |  | Active | 
 |  | COc1ccc(C/C=C/CCCCc2ccccc2O)cc1OC |  | inactive | 
Dose-dependent effect | 12 | COc1ccc(C/C=C/Cc2ccc(OC)cc2)cc1 | Non-Toxic |  | 
 |  | COc1ccc(CCCCCCCc2ccccc2O)cc1 |  |  | inhibition [2]: inactive
 |  | COc1ccc(C/C=C/CCCCc2ccc(O)cc2)cc1 |  |  | inhibition [2]: inactive
